Source: ChEMBL document CHEMBL1128641, “N-3-substituted pyrimidinones as potent, orally active, AT1 selective angiotensin II receptor antagonists” (J Med Chem, 1995)

Legend:
[1] = molecular target: Type-2 angiotensin II receptor (Bos taurus, UniProt G5E6F7); experiment: Binding affinity towards Angiotensin II type 2 receptor in bovine cerebellar cortical membranes; Inactive
[2] = molecular target: T1, Angiotensin II receptor (AT-1) type-1 (Rattus norvegicus, UniProt P29089+P25095); experiment: Displacement of [3H]angiotensin II from Angiotensin II type 1 receptor in rat adrenal cortical membrane; type: cell membranes
T1 sequence (P29089 whole entry): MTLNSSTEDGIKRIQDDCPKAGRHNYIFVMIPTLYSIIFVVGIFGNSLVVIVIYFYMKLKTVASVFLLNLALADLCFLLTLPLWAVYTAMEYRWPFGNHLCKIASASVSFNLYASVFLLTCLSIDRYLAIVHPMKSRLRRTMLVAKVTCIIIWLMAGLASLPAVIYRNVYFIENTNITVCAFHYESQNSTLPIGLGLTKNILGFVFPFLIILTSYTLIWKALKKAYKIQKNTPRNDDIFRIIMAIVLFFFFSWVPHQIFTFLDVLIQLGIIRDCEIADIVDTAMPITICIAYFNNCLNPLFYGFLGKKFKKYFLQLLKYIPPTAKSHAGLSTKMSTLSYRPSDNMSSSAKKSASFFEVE
T1 sequence (P25095 whole entry): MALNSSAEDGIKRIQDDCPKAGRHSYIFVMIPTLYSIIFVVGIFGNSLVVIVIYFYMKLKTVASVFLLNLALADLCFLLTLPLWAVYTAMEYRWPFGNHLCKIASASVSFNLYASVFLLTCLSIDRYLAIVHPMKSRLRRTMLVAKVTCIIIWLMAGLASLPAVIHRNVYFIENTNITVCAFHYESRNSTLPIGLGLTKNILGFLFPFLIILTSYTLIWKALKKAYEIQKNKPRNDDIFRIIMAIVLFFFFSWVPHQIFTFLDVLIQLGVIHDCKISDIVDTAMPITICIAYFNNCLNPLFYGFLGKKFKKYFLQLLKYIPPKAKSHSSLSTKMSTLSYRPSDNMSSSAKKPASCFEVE

Rattus norvegicus [3] = experiment: Time duration was determined from onset of the action till no response after […] administration of 1 mg/kg in anesthetized, ganglion blocked, A II- infused rat; type: functional
[4] = molecular target: T2, Angiotensin II receptor (Rattus norvegicus) (UniProt P29089+P25095+P35351); experiment: Effect on pressure response to angiotensin II receptor (AII) after (i.v.) administration of 1 mg/kg in anesthetized, ganglion blocked, AII-infused rat in vivo; type: functional, organism-based; design: dose 1 mg/kg
Procedure, shortened: (§1)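 After three reproducible A II challenges (100 ng/kg iv, every 10 min), compound was given iv 5 min before the next challenge. Challenges continued until the response returned near basal, with one dose per animal. Vehicle was 1% DMSO/stoichiometric NaOH or 0.5% methocel.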

[5] = molecular target: T2, Angiotensin II receptor (Rattus norvegicus); experiment: Effect on pressure response to angiotensin II receptor (AII) after […] administration of 1 mg/kg in anesthetized, ganglion blocked, A II- infused rat was determined in vivo; type: functional, organism-based; design: dose 1 mg/kg
Procedure, shortened: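 Compound was given intraduodenally, one dose per animal, in 1% DMSO/stoichiometric NaOH or 0.5% methocel. Inhibition was read 30 min after dosing; the 1 mg/kg duration is the time from onset until inhibition was no longer significant.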

Rattus norvegicus [6] = experiment: Time duration was determined from onset of the action till no response after (i.v.) administration of 1 mg/kg in anesthetized, ganglion blocked, A II- infused rat; type: functional; details: route intravenous
Procedure, shortened: as §1, with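 “Male Sprague-Dawley rats (300–400 g) were anesthetized with urethane (1.25 g/kg im) and ganglion-blocked with pentolinium (0.1 mg/kg/min), with carotid BP recorded at 37 °C. After” for “After”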

[7] = molecular target: T2, Angiotensin II receptor (Rattus norvegicus); experiment: Effect on pressure response to angiotensin II receptor (AII) after (i.v.) administration of 1 mg/kg in anesthetized, ganglion blocked, A II- infused rat was determined in vivo; type: functional, organism-based; design: dose 1 mg/kg; details: at 1 mg/kg
Procedure, shortened: as §1, with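 “Male Sprague-Dawley rats (300–400 g) were anesthetized with urethane (1.25 g/kg im) and ganglion-blocked with pentolinium (0.1 mg/kg/min), with carotid BP recorded at 37 °C. After” for “After”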

Rattus norvegicus [8] = experiment: ime duration was determined from onset of the action till no response after […] in anesthetized, ganglion blocked, A II- infused rat; type: functional
Rattus norvegicus [9] = experiment: Time from onset of the action at a dose of 1 mg/kg until significant inhibition of pressure response is no longer observed in anesthetized, ganglion blocked, A II- infused rat after […] administration; type: functional

T2 sequence (P35351 whole entry, looked up, one chain of several, the tested form may be a part): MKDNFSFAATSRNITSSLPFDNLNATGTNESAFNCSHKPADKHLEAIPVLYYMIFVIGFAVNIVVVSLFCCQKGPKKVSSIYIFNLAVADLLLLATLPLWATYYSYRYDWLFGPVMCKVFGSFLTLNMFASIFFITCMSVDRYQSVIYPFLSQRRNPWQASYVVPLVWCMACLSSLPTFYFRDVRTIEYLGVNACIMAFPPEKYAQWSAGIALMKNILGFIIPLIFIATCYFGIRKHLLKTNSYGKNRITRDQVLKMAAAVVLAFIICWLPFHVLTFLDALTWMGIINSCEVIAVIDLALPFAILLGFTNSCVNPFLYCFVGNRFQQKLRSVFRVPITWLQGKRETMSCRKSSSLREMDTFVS

| Ki [1] [µM] | Ki [2] [µM] | ED50 [4] [mg/kg] | ED50 [5] [mg/kg] | inhibition [7] [%] | Compound | Duration (Rattus norvegicus [3]) [min] | Duration (Rattus norvegicus [6]) [min] | Duration (Rattus norvegicus [8]) [min] | Duration (Rattus norvegicus [9]) [min] |
| --- | --- | --- | --- | --- | --- | --- | --- | --- | --- |
| > 4 | 0.016 | 0.43 | 14.5 |  | CCCCc1nc(C)n(Cc2occc2C(=O)O)c(=O)c1Cc1ccc(-c2ccccc2-c2nn[nH]n2)cc1 | 75 | 45 |  |  |
| > 4 |  |  |  | 46 | CCCCc1ncn(Cc2ccc(C(=O)O)cc2)c(=O)c1Cc1ccc(-c2ccccc2C(=O)O)cc1 |  | 25 |  |  |
| > 4 | 0.379 |  |  | 43 | CCCCc1ncn(Cc2ccccc2C(=O)O)c(=O)c1Cc1ccc(-c2ccccc2C(=O)O)cc1 |  | 25 |  |  |
| > 4 | 0.263 |  |  | 34 | CCCCc1nc(C)cc(=O)n1Cc1ccc(-c2ccccc2C(=O)O)cc1 |  | 15 |  |  |
| > 4 | 0.06 |  |  | 23 | CCCCc1ncn(Cc2cccs2)c(=O)c1Cc1ccc(-c2ccccc2C(=O)O)cc1 |  | 15 |  |  |
|  |  |  |  | 48 | CCCCc1nc(Cl)c(CO)n1Cc1ccc(-c2ccccc2C(=O)O)cc1 |  | 25 |  |  |
|  |  | 0.32 | 3.7 |  | CCCCc1nc(Cl)c(CO)n1Cc1ccc(-c2ccccc2-c2nnn[nH]2)cc1 [LOSARTAN] | 120 | 55 |  |  |
| > 4 |  |  |  |  | CCCCc1nc(C)n(Cc2ccccc2)c(=O)c1Cc1ccc(-c2ccccc2-c2nnn[nH]2)cc1 |  |  |  |  |
| > 4 | 0.264 | 0.85 |  |  | CCCCc1nc(C)n(Cc2occc2C(=O)O)c(=O)c1Cc1ccc(-c2ccccc2C(=O)O)cc1 |  | 25 |  |  |
| > 4 | 0.181 |  |  | 33 | CCCCc1nc(C)n(Cc2sccc2C(=O)O)c(=O)c1Cc1ccc(-c2ccccc2C(=O)O)cc1 |  | 15 |  |  |
| > 4 | 0.401 |  |  | 46 | CCCCc1nc(C)n(Cc2ccccc2C(=O)O)c(=O)c1Cc1ccc(-c2ccccc2C(=O)O)cc1 |  | 15 |  |  |
| > 4 | 1.097 |  |  | 42 | CCCCc1nccc(=O)n1Cc1ccc(-c2ccccc2C(=O)O)cc1 |  | 35 |  |  |
|  | 0.014 | 0.45 | 7.24 |  | CCCCc1nc(C)n(Cc2sccc2C(=O)O)c(=O)c1Cc1ccc(-c2ccccc2-c2nn[nH]n2)cc1 |  | 55 | >120 |  |
|  | 0.003 |  |  | 87 | CCCCc1nc(C)nc(O)c1Cc1ccc(-c2ccccc2-c2nn[nH]n2)cc1 |  | 55 |  |  |
| > 4 | 0.0021 | 0.54 | 2.67 |  | CCCCc1nc(C)n(Cc2ccsc2C(=O)OC)c(=O)c1Cc1ccc(-c2ccccc2-c2nn[nH]n2)cc1 | >120 | 65 |  |  |
| > 4 |  |  |  |  | CCCCc1nc(C)n(Cc2sccc2C(=O)OC)c(=O)c1Cc1ccc(-c2ccccc2-c2nnn[nH]2)cc1 | >120 | 65 |  |  |
|  | 0.00058 | 0.3 | 1.44 |  | CCCCc1nc(C)n(Cc2occc2C(=O)OC)c(=O)c1Cc1ccc(-c2ccccc2-c2nn[nH]n2)cc1 | >120 | 65 |  |  |
|  | 0.003 | 1.07 | > 10 |  | CCCCc1nc(C)n(Cc2ccccc2)c(=O)c1Cc1ccc(-c2ccccc2-c2nn[nH]n2)cc1 | 60 | 45 |  |  |
| > 4 | 0.018 | 0.31 | 4.2 |  | CCCCc1nc(C)n(Cc2ccccc2C(=O)O)c(=O)c1Cc1ccc(-c2ccccc2-c2nn[nH]n2)cc1 |  | 65 |  | >120 |
| > 4 | 0.148 |  |  | 50 | CCCCc1ncnc(O)c1Cc1ccc(-c2ccccc2C(=O)O)cc1 |  | 35 |  |  |
| > 4 |  |  |  |  | CCCCc1nc(C)[nH]c(=O)c1Cc1ccc(-c2ccccc2-c2nnn[nH]2)cc1 |  |  |  |  |
| > 4 |  |  |  |  | CCCCc1nc(C)n(Cc2cccs2)c(=O)c1Cc1ccc(-c2ccccc2-c2nnn[nH]2)cc1 | 60 | 55 |  |  |
| > 4 | 0.113 |  |  | 53 | CCCCc1nc(C)nc(O)c1Cc1ccc(-c2ccccc2C(=O)O)cc1 |  | 35 |  |  |
| > 4 | 0.04 |  |  | 39 | CCCCc1ncn(Cc2ccccc2)c(=O)c1Cc1ccc(-c2ccccc2C(=O)O)cc1 |  | 25 |  |  |
| > 4 |  |  |  |  | CCCCc1nc(C)n(Cc2occc2C(=O)OC)c(=O)c1Cc1ccc(-c2ccccc2-c2nnn[nH]2)cc1 |  |  |  |  |
| > 4 |  |  |  |  | CCCCc1nc(C)n(Cc2sccc2C(=O)O)c(=O)c1Cc1ccc(-c2ccccc2-c2nnn[nH]2)cc1 |  |  |  |  |
